This note sets out measurements from PubChem BioAssay.

Structures are written as SMILES. Active and inactive are the calls of the source.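 How the source made its calls, unless noted: active means visual image review flags a hit and inhibition of aggregation exceeds 20%; inconclusive means visual hit but inhibition at or below 20%; inactive means no hit on visual image review.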

A short description of experiment [1]: inhibitors of TNFa-induced NFkB p65 translocation, primary screen, imaging, HUVEC, MLSMR starter and 10KST1 sets (AID 438;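 active means inhibition above 20% together with a positive visual image hit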;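 further: compound added about 3h40 before a 20 min TNFalpha stimulation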;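 on inhibition: signal is the nuclear over cytoplasmic p65 intensity ratio per well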). To be noted: HUVEC TNFa-induced p65 nuclear translocation; cell count: measured here: nuclei count (cytotoxicity indicator), at 2.08 µM; inhibition: at 2 µM, stronger effect = higher value, 0% TNFa-plus-vehicle, 100% no-TNFa wells.
Experiment [2] can be described thus: inhibitors of mutant huntingtin aggregation, primary screen, imaging, exon1htt(103Q)mCFP cells, high-content imaging (AID 483).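 Further: compound exposure lasted 3 days before fixation.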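 On nuclei count: percent of the per-plate median nuclei count of sample wells.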 The conditions noted are these: exon1htt(103Q)mCFP cell line, aggregate imaging, at 2 µM; inhibition of aggregation: stronger effect = higher value; nuclei count: measured here: cell count, toxicity.
Experiment [3] in a line: inhibitors of E-selectin induction by TNFa, primary screen, imaging, HUVEC, immunofluorescence, MLSMR starter and 10KST1 sets (AID 487;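 active means visually confirmed hit in the image check and inhibition above 20%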;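 on inhibition: signal is fraction of cell area covered by stained E-selectin grains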;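 on nuclei count: 100% = median nuclei count of all wells on the same plate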). To be noted: HUVEC TNFalpha-induced E-selectin immunofluorescence imaging, at 2 µM; inhibition: stronger effect = higher value; nuclei count: measured here: cell number, toxicity.
The target of experiment [4] is Voltage-gated potassium channel subunit beta-2 (Rattus norvegicus) (UniProt P62483). Put plainly: KvBeta enzyme negative modulators, primary screen, biochemical, NADPH fluorescence (AID 622;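 active means fluorescence slope higher than the sample average by over 3 SD, cut at about -0.22 in these data, passing the limit was not always enough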;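 further: slope of raw intensity against log time taken from 70 to 1610 s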). The conditions noted are these: recombinant KvBeta, 4-cyanobenzaldehyde reduction, at 10 µM, stronger effect = higher value.
For experiment [5] the target is unchanged. Put plainly: KvBeta positive modulators, primary screen, biochemical, NADPH fluorescence (AID 623;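 active means NADPH fluorescence slope more negative than the mean of all samples by about 3 SD, 99.7% confidence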;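 further: fluorescence intensity change per second fitted from 20 to 320 s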). The conditions noted are these: Recombinant KvBeta, NADPH fluorescence decrease slope, 10 min; at 10 µM; stronger effect = lower value.
In experiment [6] the target is Muscarinic acetylcholine receptor M4 (Homo sapiens) (UniProt P08173). Put plainly: compounds altering M4/GIRK thallium flux, either direction, primary screen, M4 allosteric agonist project, cell-based, HEK293 M4/GIRK, BTC-AM (AID 625;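 active means fluorescence slope after compound addition differing from the mean of all tested samples at 99.7% confidence, mostly higher but some lower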;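 further: thallium influx through GIRK channels coupled to M4 in HEK293 cells with BTC-AM dye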). To be noted: at 10 µM, actives lie on both sides. The method in brief:
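Assay system: HEK293 cells with M4 receptor and GIRK channels / Controls: carbachol and DMSO controls / Schedule: 1 h dye loading, 2 min kinetic read / Technique: kinetic fluorescence with BTC-AM dye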

Experiment [7] in a line: inhibitors of Sendai virus-induced IRF3 signaling, primary screen, TLR/RLR signaling modifier project, cell-based, Sendai virus stimulus, luciferase, 10K MLSCN set (AID 602276;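 active means inhibition at or above 50% at 10 µM; inactive means inhibition below 50%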;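 further: firefly luciferase from ISG56 promoter only with Renilla not read in this screen; 0% = Sendai virus plus DMSO and 100% = medium plus DMSO without virus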). The conditions noted are these: HEK293 RL24 IRF3 luciferase reporter, at 10 µM, stronger effect = higher value. For orientation: Reporter assays use an easily measured gene product as a stand-in for the process of interest.

Experiment [8] is described as follows: inhibitors of poly I:C-induced TLR3 signaling, primary screen, cell-based, poly I:C stimulus, luciferase, 10K MLSCN set (AID 602277;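 active means inhibition of the reporter signal at or above 50%; inactive means inhibition below 50%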). To be noted: HEK293-TLR3 RL24 IRF3 luciferase reporter, at 10 µM, stronger effect = higher value.

Chain of Voltage-gated potassium channel subunit beta-2 (Rattus norvegicus) (P62483 whole entry, looked up): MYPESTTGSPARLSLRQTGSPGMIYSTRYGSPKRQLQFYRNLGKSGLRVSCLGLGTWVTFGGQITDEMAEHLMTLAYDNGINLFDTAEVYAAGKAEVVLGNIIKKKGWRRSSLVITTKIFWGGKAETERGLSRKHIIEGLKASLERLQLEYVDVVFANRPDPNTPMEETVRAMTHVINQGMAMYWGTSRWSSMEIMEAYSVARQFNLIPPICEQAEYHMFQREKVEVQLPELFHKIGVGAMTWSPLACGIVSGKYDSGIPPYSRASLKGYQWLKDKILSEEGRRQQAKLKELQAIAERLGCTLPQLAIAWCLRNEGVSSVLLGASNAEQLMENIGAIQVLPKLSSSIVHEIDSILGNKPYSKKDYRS
Chain of Muscarinic acetylcholine receptor M4 (Homo sapiens) (P08173 whole entry, looked up): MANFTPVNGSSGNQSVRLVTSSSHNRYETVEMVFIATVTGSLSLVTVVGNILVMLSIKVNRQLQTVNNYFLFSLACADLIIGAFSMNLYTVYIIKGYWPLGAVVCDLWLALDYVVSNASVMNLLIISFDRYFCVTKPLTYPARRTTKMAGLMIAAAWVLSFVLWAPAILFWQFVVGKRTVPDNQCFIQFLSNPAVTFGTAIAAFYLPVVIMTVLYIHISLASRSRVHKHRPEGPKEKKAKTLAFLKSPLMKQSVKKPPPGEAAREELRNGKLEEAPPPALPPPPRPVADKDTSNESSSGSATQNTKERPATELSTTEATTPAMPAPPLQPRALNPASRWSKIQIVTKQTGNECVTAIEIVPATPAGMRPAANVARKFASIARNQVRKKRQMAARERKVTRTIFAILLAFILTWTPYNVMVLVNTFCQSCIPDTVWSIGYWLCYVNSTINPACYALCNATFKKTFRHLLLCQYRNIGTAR

On to `CCOC(=O)CC1(CC(=O)OCC)NC(=O)c2c(C)sc(C(=O)OCC)c2N1`, for which, in experiment [1], the cell count worked out at 704. Besides, the inhibition in experiment [1] is -3.5% (inactive); in experiment [3], 3.1% (inactive); in experiment [7], 10.5% (inactive); in experiment [8], 17% (inactive). Also, in experiment [2], the inhibition of aggregation was 16% (inactive). For the same compound, the nuclei count in experiment [2] worked out at 94.4%; in experiment [3], 112%. Further, the figures for the fluorescence slope in experiment [4] and in experiment [6] were -0.402 (inactive) and 0.00375 (inactive), respectively. Besides, the NADPH fluorescence slope in experiment [5] is -3.3e-06 (inactive).

`CC(C)Cn1cc(C(=O)NCC2CCCO2)c2c3ccccc3n(C)c2c1=O` (centres undefined): the cell count in experiment [1] amounted to 267. For the same compound, the inhibition in experiment [1] was 11.4% (inactive); in experiment [3], -24.4% (inactive); in experiment [7] it was 13.7% (inactive); in experiment [8], 18.7% (inactive). The inhibition of aggregation in experiment [2] was 3.2% (inactive). Further, the nuclei count was 79.8% in experiment [2] and 107% in experiment [3]. For the same compound, the fluorescence slope in experiment [4] is -0.523 (inactive); in experiment [6], 0.00592 (inactive). Further, the NADPH fluorescence slope in experiment [5] was -3.1e-05 (inactive).

As for `Nc1nc(-c2ccccc2Br)cs1`, the cell count in experiment [1] amounted to 392. Also, the inhibition in experiment [1] is 4.7% (inactive); in experiment [3] it was -133% (inactive); in experiment [7] it was -14.5% (inactive); in experiment [8], -27% (inactive). Moreover, in experiment [2], the inhibition of aggregation is -8.3% (inactive). Also, the nuclei count in experiment [2] amounted to 110%; in experiment [3] it was 119%. Besides, the fluorescence slope was -0.574 (inactive) in experiment [4] and 0.00573 (inactive) in experiment [6]. Moreover, in experiment [5], the NADPH fluorescence slope is -1.6e-05 (inactive).

For the compound `Cc1ccc(NC(=O)Nc2ccc3c(c2)N(C)C(=O)CS3)nc1`, the cell count in experiment [1] was found to be 562. In addition, the inhibition is -6.9% (inactive) in experiment [1], -45% (inactive) in experiment [3], 7.37% (inactive) in experiment [7] and 0.72% (inactive) in experiment [8]. Further, in experiment [2], the inhibition of aggregation was -30.5% (inactive). Further, the nuclei count was 123% in experiment [2] and 116% in experiment [3]. Besides, the fluorescence slope is -0.395 (inactive) in experiment [4] and 0.00547 (inactive) in experiment [6]. Further, the NADPH fluorescence slope in experiment [5] is 6.1e-05 (inactive).

Take `Cc1cccc(NC(=O)c2cc3n(n2)C(C(F)(F)F)CC(c2ccc4c(c2)OCO4)N3)c1` (centres undefined): the cell count in experiment [1] worked out at 555. For the same compound, the inhibition is -6.9% (inactive) in experiment [1], 45.8% (inactive) in experiment [3], 25.3% (inactive) in experiment [7] and 25.4% (inactive) in experiment [8]. Moreover, in experiment [2], the inhibition of aggregation is 0.5% (inactive). The results for the nuclei count in experiment [2] and in experiment [3] were 82.7% and 127%, respectively. Besides, the fluorescence slope in experiment [4] is -0.546 (inactive); in experiment [6] it was 0.00563 (inactive). Further, in experiment [5], the NADPH fluorescence slope was -3.2e-05 (inactive).

Consider `COc1ccccc1-c1nnc2sc(-c3ccc(N(C)C)cc3)nn12`, for which the cell count in experiment [1] stood at 695. In addition, the inhibition was -11.2% (inactive) in experiment [1], -217% (inactive) in experiment [3], 37.1% (inactive) in experiment [7] and 87.1% (active) in experiment [8]. Moreover, the inhibition of aggregation in experiment [2] is -34.9% (inactive). The nuclei count was determined as 1.9% in experiment [2] and 107% in experiment [3]. In addition, the fluorescence slope in experiment [4] is -0.517 (inactive); in experiment [6] it was 0.00532 (inactive). In addition, the NADPH fluorescence slope in experiment [5] was 1.2e-05 (inactive).

As for `c1cnn(-c2cc(N3CCOCC3)ncn2)c1`, the cell count in experiment [1] was 301. The inhibition was -5% (inactive) in experiment [1], 2.8% (inactive) in experiment [3], -15.2% (inactive) in experiment [7] and -21.2% (inactive) in experiment [8]. Moreover, the inhibition of aggregation in experiment [2] was 20.4% (inactive). In addition, the nuclei count in experiment [2] worked out at 85.2%; in experiment [3], 101%. The fluorescence slope in experiment [4] was -0.5 (inactive); in experiment [6] it was 0.0047 (inactive). The NADPH fluorescence slope in experiment [5] was 7.1e-05 (inactive).

As to `Clc1ccccc1-c1nnc2sc(-c3ccccn3)nn12`, the cell count in experiment [1] is 420. For the same compound, the inhibition is -4.1% (inactive) in experiment [1], -102% (inactive) in experiment [3], 14.6% (inactive) in experiment [7] and 14.1% (inactive) in experiment [8]. Further, the inhibition of aggregation in experiment [2] was 24.3% (inactive). The nuclei count in experiment [2] was found to be 84.8%; in experiment [3], 118%. Moreover, the fluorescence slope was -0.447 (inactive) in experiment [4] and 0.00382 (inactive) in experiment [6]. Also, the NADPH fluorescence slope in experiment [5] is -6.3e-05 (inactive).

For the compound `Cc1ccccc1CNS(=O)(=O)c1ccc2c(c1)OCCO2`, the cell count in experiment [1] is 450. In addition, the inhibition is 3.6% (inactive) in experiment [1], -11.6% (inactive) in experiment [3], 7.7% (inactive) in experiment [7] and 11.3% (inactive) in experiment [8]. Besides, the inhibition of aggregation in experiment [2] is 2.1% (inactive). Also, the nuclei count in experiment [2] stood at 108%; in experiment [3] it was 96.6%. Also, the values for the fluorescence slope in experiment [4] and in experiment [6] were -0.558 (inactive) and 0.00348 (inactive), respectively. Also, in experiment [5], the NADPH fluorescence slope is -1.9e-05 (inactive).

For the compound `COCCCNC(=O)CCc1nc2cccnc2n1Cc1ccc(OC)cc1`, in experiment [1], the cell count is 462. Also, the inhibition is 4.3% (inactive) in experiment [1], -16.4% (inactive) in experiment [3], 14.4% (inactive) in experiment [7] and 1.17% (inactive) in experiment [8]. Further, the inhibition of aggregation in experiment [2] is -13.4% (inactive). Besides, the nuclei count in experiment [2] came out at 124%; in experiment [3], 98.8%. Also, the fluorescence slope is -0.286 (inactive) in experiment [4] and 0.006 (inactive) in experiment [6]. Moreover, the NADPH fluorescence slope in experiment [5] was -2.5e-05 (inactive).

Consider `Cc1ccnc(NC(=O)Nc2ccc(F)cc2)c1`, for which, in experiment [1], the cell count worked out at 478. In addition, the inhibition in experiment [1] was 8.1% (inactive); in experiment [3], -266% (inactive); in experiment [7], -59.1% (inactive); in experiment [8], -110% (inactive). Besides, the inhibition of aggregation in experiment [2] was 9.2% (inactive). Further, the nuclei count was 98.7% in experiment [2] and 126% in experiment [3]. The fluorescence slope in experiment [4] was -0.567 (inactive); in experiment [6] it was 0.0057 (inactive). The NADPH fluorescence slope in experiment [5] is -9.3e-06 (inactive).

Regarding `O=C1C2CCCN2C(c2ccc(Cl)cc2)N1c1nccs1` (centres undefined), the cell count in experiment [1] was determined as 378. In addition, the inhibition was -7.5% (inactive) in experiment [1], 12.8% (inactive) in experiment [3], 11.3% (inactive) in experiment [7] and 13.5% (inactive) in experiment [8]. Besides, the inhibition of aggregation in experiment [2] is -18.3% (inactive). In addition, the figures for the nuclei count in experiment [2] and in experiment [3] were 99.7% and 92.8%, respectively. For the same compound, the fluorescence slope in experiment [4] was -0.556 (inactive); in experiment [6] it was 0.00531 (inactive). Further, the NADPH fluorescence slope in experiment [5] was -6e-05 (inactive).

Turning to `C/C(=N\O)c1ccc2c3c([nH]c2c1)CCCC3`, the cell count in experiment [1] came out at 364. Besides, the inhibition in experiment [1] was -1.9% (inactive); in experiment [3], -78.7% (inactive); in experiment [7], -28% (inactive); in experiment [8] it was -111% (inactive). Moreover, the inhibition of aggregation in experiment [2] is 6.7% (inactive). Moreover, the nuclei count in experiment [2] was found to be 87.1%; in experiment [3], 96.4%. The fluorescence slope was -0.532 (inactive) in experiment [4] and 0.006 (inactive) in experiment [6]. For the same compound, the NADPH fluorescence slope in experiment [5] is -3.8e-05 (inactive).

In the case of `O=c1c(-c2ccc(F)cc2)coc2c3c(ccc12)OCCO3`, the cell count in experiment [1] amounted to 337. Moreover, the inhibition is 0.7% (inactive) in experiment [1], -65.5% (inactive) in experiment [3], -29.6% (inactive) in experiment [7] and -86.4% (inactive) in experiment [8]. Moreover, the inhibition of aggregation in experiment [2] is 14.4% (inactive). In addition, the figures for the nuclei count in experiment [2] and in experiment [3] were 131% and 124%, respectively. In addition, the results for the fluorescence slope in experiment [4] and in experiment [6] were -0.501 (inactive) and 0.00582 (inactive), respectively. The NADPH fluorescence slope in experiment [5] is -0.000205 (inactive).

By inhibition is commonly meant the drop in the measured response relative to a control, in per cent.
